Results taken from ChEMBL document CHEMBL4706595, “1,3-Oxazine-2-one derived dual-targeted molecules against replicating and non-replicating forms of Mycobacterium tuberculosis” (Eur J Med Chem, 2020).
In brackets after ≈: the same amount, converted by molar mass. Activity calls are given as the source filed them. The calls are words filed in the database; no cut-off is given here.

Legend:
[1] = tested on: Mycobacterium tuberculosis; experiment: Antimycobacterial activity against replicating Mycobacterium tuberculosis H37Rv assessed as inhibition of bacterial growth incubated for 7 days by MABA assay; format: functional; conditions: time 7 day
[2] = tested on: Mycobacterium tuberculosis; experiment: Antimycobacterial activity against non-replicating Mycobacterium tuberculosis H37Rv expressing pFCA-LuxAB assessed as bacterial growth inhibition incubated for 10 days under anerobic condition by low oxygen recovery assay; format: functional; conditions: 240 h, time 10 day
[3] = tested on: Mycobacterium tuberculosis; experiment: Antimycobacterial activity against replicating Mycobacterium tuberculosis H37Ra assessed as inhibition of bacterial growth incubated for 7 days by MABA assay; format: functional; conditions: time 7 day
[4] = tested on: Mycolicibacterium smegmatis; experiment: Antimycobacterial activity against Mycobacterium smegmatis mc2155 assessed as inhibition of bacterial growth incubated for 48 hrs by broth microdilution method; format: functional; conditions: MC2 155
[5] = Cytotoxicity against human PBMC assessed as reduction in cell growth after 72 hrs by MTT assay; format: tissue-based
[6] = tested on: Mycobacterium tuberculosis; experiment: Inhibition of mycolic acid biosynthesis in Mycobacterium tuberculosis H37Ra assessed as reduction in alfa-mycolate production at 5XMIC incubated for 7 days by TLC analysis; format: functional; conditions: for inhibition (INH): time 7 day
[7] = Inhibition of Mycobacterium tuberculosis H37Ra menG assessed as inhibition of 2-methyl-3-(3,7,11-trimethyldodeca-2,6,10-trienyl)naphthalene-1,4-dione formation using 2-(3,7,11-trimethyldodeca-2,6,10-trienyl)naphthalene-1,4-dione as substrate incubated for 3 hrs in presence of SAM by HPLC analysis
[8] = Inhibition of Mycobacterium smegmatis mc2155 menG assessed as inhibition of 2-methyl-3-(3,7,11-trimethyldodeca-2,6,10-trienyl)naphthalene-1,4-dione formation using 2-(3,7,11-trimethyldodeca-2,6,10-trienyl)naphthalene-1,4-dione as substrate incubated for 3 hrs in presence of SAM by HPLC analysis; set-up: species or system Mycolicibacterium smegmatis MC2 155
[9] = tested on: Mycobacterium tuberculosis; experiment: Inhibition of mycolic acid biosynthesis in Mycobacterium tuberculosis H37Ra assessed as reduction in methoxy-mycolate production at 5XMIC incubated for 7 days by TLC analysis; format: functional; conditions: time 7 day
[10] = tested on: Mycobacterium tuberculosis; experiment: Inhibition of mycolic acid biosynthesis in Mycobacterium tuberculosis H37Ra assessed as reduction in keto-mycolate production at 5XMIC incubated for 7 days by TLC analysis; format: functional; conditions: for inhibition (INH): time 7 day
[11] = tested on: Mycobacterium tuberculosis; experiment: Antimycobacterial activity against Mycobacterium tuberculosis H37Rv ATCC 27294 assessed as inhibition of bacterial growth by agar plate dilution method; format: functional
Procedure, shortened: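 MIC determined by agar plate dilution method; isoniazid and rifampin run as references.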

[12] = tested on: Mycobacterium tuberculosis; experiment: Antimycobacterial activity against dormant Mycobacterium tuberculosis H37Ra assessed as inhibition of bacterial growth at 30 ug/ml incubated for 10 days in presence of Vit-K2 measured following 27 days of culturing on agar plate […] relative to control; format: functional; conditions: dose 30 µg/ml; time 37 day
Procedure, shortened: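 Dormant H37Ra: 2×10⁶ bacteria/ml in sealed vials, 37 °C, 25 rpm. Cultures with compound (3 or 30 µg/ml) plus 1 mM Vit-K2 grown 10 days, then CFU counted on 7H10 agar after 27 days; comparison with 1 mM Vit-K2 set.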

[13] = tested on: Mycobacterium tuberculosis; experiment: Inhibition of respiratory system in dormant Mycobacterium tuberculosis H37Ra assessed as reduction in ATP production at 20 to 80 ug/ml measured on day 3 to 9 following drug addition by microplate reader analysis; format: functional; conditions: dose 20-80 µg/ml, time 3-9 day

SMILES	MIC [1]	MIC [2]	MIC [3]	MIC [4]	IC50 [5]	inhibition (INH) [6]	IC50 [7]	IC50 [8]	inhibition (INH) [9]	inhibition (INH) [10]	MIC [11]	fold change (FC) [12]	inhibition [13]	inhibition ([6]; time 7.0 day)	inhibition ([10]; time 7.0 day)
CCCCCOc1ccc(C(=O)OCCCOc2cccc(Nc3nc4ccccc4c(=O)o3)c2)cc1	7.01 µg/mL (≈ 13.9 µM)	9.02 µg/mL (≈ 17.9 µM)	8.16 µg/mL (≈ 16.2 µM)	25 µg/mL (≈ 49.7 µM)	142 µg/mL (≈ 282 µM)	100%	20.88 µg/mL	27.19 µg/mL	48%	37%	–	–	–	–	–
CCCCCCCC/C=C/CCCCCCCC(=O)Oc1cccc(Nc2nc3ccccc3c(=O)o2)c1	47.4 µg/mL (≈ 91.3 µM)	68.9 µg/mL (≈ 133 µM)	51.4 µg/mL (≈ 99.2 µM)	50 µg/mL (≈ 96.4 µM)	179 µg/mL (≈ 344 µM)	–	–	–	–	–	–	–	–	–	–
CCCCCCC(=O)Oc1cccc(Nc2nc3ccccc3c(=O)o2)c1	> 100 µg/mL	> 100 µg/mL	> 100 µg/mL	50 µg/mL (≈ 136 µM)	176 µg/mL (≈ 481 µM)	–	–	–	–	–	–	–	–	–	–
CC(=O)Oc1cccc(Nc2nc3ccccc3c(=O)o2)c1	> 100 µg/mL	80.3 µg/mL (≈ 271 µM)	> 100 µg/mL	100 µg/mL (≈ 338 µM)	131 µg/mL (≈ 444 µM)	–	–	–	–	–	–	–	–	–	–
CCCCCCCCOc1ccc(C(=O)OCCCOc2cccc(Nc3nc4ccccc4c(=O)o3)c2)cc1	12.4 µg/mL (≈ 22.8 µM)	18.9 µg/mL (≈ 34.8 µM)	16.2 µg/mL (≈ 29.8 µM)	12.5 µg/mL (≈ 23 µM)	154 µg/mL (≈ 283 µM)	–	–	–	–	–	–	–	–	–	–
CCOc1ccc(C(=O)OCCCOc2cccc(Nc3nc4ccccc4c(=O)o3)c2)cc1	> 100 µg/mL	> 100 µg/mL	> 100 µg/mL	> 100 µg/mL	102 µg/mL (≈ 223 µM)	–	–	–	–	–	–	–	–	–	–
CCCC(=O)Oc1cccc(Nc2nc3ccccc3c(=O)o2)c1	> 100 µg/mL	> 100 µg/mL	> 100 µg/mL	> 100 µg/mL	199 µg/mL (≈ 615 µM)	–	–	–	–	–	–	–	–	–	–
CCCCCCCCCOc1ccc(C(=O)OCCCOc2cccc(Nc3nc4ccccc4c(=O)o3)c2)cc1	41.8 µg/mL (≈ 74.9 µM)	31 µg/mL (≈ 55.6 µM)	37.1 µg/mL (≈ 66.5 µM)	50 µg/mL (≈ 89.5 µM)	169 µg/mL (≈ 303 µM)	–	–	–	–	–	–	–	–	–	–
CC(C)=CCC/C(C)=C/COc1ccc(C(=O)OCCCOc2cccc(Nc3nc4ccccc4c(=O)o3)c2)cc1	3.48 µg/mL (≈ 6.12 µM)	2.94 µg/mL (≈ 5.17 µM)	3.93 µg/mL (≈ 6.91 µM)	6.3 µg/mL (≈ 11.1 µM)	134 µg/mL (≈ 236 µM)	100%	9.11 µg/mL	11.76 µg/mL	100%	100%	3.5 µg/mL (≈ 6.15 µM)	2.9	–	–	–
CCCCOc1ccc(C(=O)OCCCOc2cccc(Nc3nc4ccccc4c(=O)o3)c2)cc1	7.28 µg/mL (≈ 14.9 µM)	9.41 µg/mL (≈ 19.3 µM)	6.32 µg/mL (≈ 12.9 µM)	25 µg/mL (≈ 51.2 µM)	117 µg/mL (≈ 239 µM)	100%	20.06 µg/mL	29.71 µg/mL	36%	31%	–	–	–	–	–
O=c1oc(Nc2cccc(O)c2)nc2ccccc12	75.2 µg/mL (≈ 296 µM)	40.1 µg/mL (≈ 158 µM)	66.2 µg/mL (≈ 260 µM)	25 µg/mL (≈ 98.3 µM)	173 µg/mL (≈ 682 µM)	–	–	–	–	–	–	–	–	–	–
CCCOc1ccc(C(=O)OCCCOc2cccc(Nc3nc4ccccc4c(=O)o3)c2)cc1	11.7 µg/mL (≈ 24.7 µM)	15.3 µg/mL (≈ 32.2 µM)	10 µg/mL (≈ 21.1 µM)	12.5 µg/mL (≈ 26.3 µM)	145 µg/mL (≈ 306 µM)	–	–	–	–	–	–	–	–	–	–
CCC(=O)Oc1cccc(Nc2nc3ccccc3c(=O)o2)c1	> 100 µg/mL	98.5 µg/mL (≈ 317 µM)	> 100 µg/mL	100 µg/mL (≈ 322 µM)	180 µg/mL (≈ 579 µM)	–	–	–	–	–	–	–	–	–	–
CCCCCCCCC(=O)Oc1cccc(Nc2nc3ccccc3c(=O)o2)c1	> 100 µg/mL	> 100 µg/mL	> 100 µg/mL	> 100 µg/mL	171 µg/mL (≈ 434 µM)	–	–	–	–	–	–	–	–	–	–
CCCCCCCCCCCCCCCCCCOc1ccc(C(=O)OCCCOc2cccc(Nc3nc4ccccc4c(=O)o3)c2)cc1	56.1 µg/mL (≈ 81.9 µM)	38.2 µg/mL (≈ 55.7 µM)	60.4 µg/mL (≈ 88.2 µM)	12.5 µg/mL (≈ 18.3 µM)	158 µg/mL (≈ 231 µM)	–	–	–	–	–	–	–	–	–	–
COc1ccc(C(=O)OCCCOc2cccc(Nc3nc4ccccc4c(=O)o3)c2)cc1	9.71 µg/mL (≈ 21.7 µM)	40 µg/mL (≈ 89.6 µM)	8.16 µg/mL (≈ 18.3 µM)	> 100 µg/mL	162 µg/mL (≈ 364 µM)	–	–	–	–	–	–	–	–	–	–
CCCCCCCCCC(=O)Oc1cccc(Nc2nc3ccccc3c(=O)o2)c1	33 µg/mL (≈ 80.7 µM)	53.3 µg/mL (≈ 130 µM)	29.6 µg/mL (≈ 72.4 µM)	25 µg/mL (≈ 61.2 µM)	195 µg/mL (≈ 476 µM)	–	–	–	–	–	–	–	–	–	–
CCCCCCCOc1ccc(C(=O)OCCCOc2cccc(Nc3nc4ccccc4c(=O)o3)c2)cc1	> 100 µg/mL	> 100 µg/mL	> 100 µg/mL	> 100 µg/mL	181 µg/mL (≈ 341 µM)	–	–	–	–	–	–	–	–	–	–
CC(C)=CCC/C(C)=C/CC/C(C)=C/COc1ccc(C(=O)OCCCOc2cccc(Nc3nc4ccccc4c(=O)o3)c2)cc1	2.97 µg/mL (≈ 4.66 µM)	2.15 µg/mL (≈ 3.38 µM)	2.71 µg/mL (≈ 4.26 µM)	3.2 µg/mL (≈ 5.03 µM)	169 µg/mL (≈ 266 µM)	100%	6.25 µg/mL	10.88 µg/mL	100%	100%	2.9 µg/mL (≈ 4.55 µM)	4.1	Active	–	–
CCCCCC(=O)Oc1cccc(Nc2nc3ccccc3c(=O)o2)c1	> 100 µg/mL	> 100 µg/mL	> 100 µg/mL	> 100 µg/mL	186 µg/mL (≈ 529 µM)	–	–	–	–	–	–	–	–	–	–
CCCCCCOc1ccc(C(=O)OCCCOc2cccc(Nc3nc4ccccc4c(=O)o3)c2)cc1	6.12 µg/mL (≈ 11.8 µM)	5.32 µg/mL (≈ 10.3 µM)	5.83 µg/mL (≈ 11.3 µM)	6.3 µg/mL (≈ 12.2 µM)	123 µg/mL (≈ 238 µM)	–	13.53 µg/mL	16.33 µg/mL	61%	–	–	–	–	Active	Active
CC(C)=CCOc1cccc(NC(=O)Nc2ccccc2C)c1	5.2 µg/mL (≈ 16.8 µM)	–	–	–	–	–	–	–	–	–	–	–	–	–	–
CCCCCCCC(=O)Oc1cccc(Nc2nc3ccccc3c(=O)o2)c1	> 100 µg/mL	> 100 µg/mL	> 100 µg/mL	> 100 µg/mL	190 µg/mL (≈ 499 µM)	–	–	–	–	–	–	–	–	–	–
CO[C@H]1/C=C/O[C@@]2(C)Oc3c(C)c(O)c4c(O)c(c(/C=N/N5CCN(C)CC5)c(O)c4c3C2=O)NC(=O)/C(C)=C\C=C\[C@H](C)[C@H](O)[C@@H](C)[C@@H](O)[C@@H](C)[C@H](OC(C)=O)[C@@H]1C [RIFAMPIN]	0.01 µg/mL (≈ 0.0122 µM)	0.04 µg/mL (≈ 0.0486 µM)	0.02 µg/mL (≈ 0.0243 µM)	1.5 µg/mL (≈ 1.82 µM)	62.9 µg/mL (≈ 76.5 µM)	–	–	–	–	–	0.01 µg/mL (≈ 0.0122 µM)	–	–	–	–
CC(C)=CCOc1ccc(C(=O)OCCCOc2cccc(Nc3nc4ccccc4c(=O)o3)c2)cc1	> 100 µg/mL	> 100 µg/mL	> 100 µg/mL	12.5 µg/mL (≈ 25 µM)	190 µg/mL (≈ 380 µM)	–	–	–	–	–	–	–	–	–	–
CCCCCCCCCCOc1ccc(C(=O)OCCCOc2cccc(Nc3nc4ccccc4c(=O)o3)c2)cc1	32.1 µg/mL (≈ 56.1 µM)	45.1 µg/mL (≈ 78.7 µM)	38 µg/mL (≈ 66.4 µM)	100 µg/mL (≈ 175 µM)	173 µg/mL (≈ 303 µM)	–	–	–	–	–	–	–	–	–	–
CCCCC(=O)Oc1cccc(Nc2nc3ccccc3c(=O)o2)c1	> 100 µg/mL	> 100 µg/mL	> 100 µg/mL	> 100 µg/mL	201 µg/mL (≈ 595 µM)	–	–	–	–	–	–	–	–	–	–
CCCCCCCCCCCCCCCC(=O)Oc1cccc(Nc2nc3ccccc3c(=O)o2)c1	> 100 µg/mL	> 100 µg/mL	> 100 µg/mL	100 µg/mL (≈ 203 µM)	182 µg/mL (≈ 369 µM)	–	–	–	–	–	–	–	–	–	–
NNC(=O)c1ccncc1 [ISONIAZID]	0.43 µg/mL (≈ 3.14 µM)	> 128 µg/mL	0.3 µg/mL (≈ 2.19 µM)	6.1 µg/mL (≈ 44.5 µM)	71.7 µg/mL (≈ 523 µM)	–	–	–	–	–	0.4 µg/mL (≈ 2.92 µM)	–	–	–	–
CCCCCCCC/C=C/CCCCCCCCOc1ccc(C(=O)OCCCOc2cccc(Nc3nc4ccccc4c(=O)o3)c2)cc1	18.7 µg/mL (≈ 27.4 µM)	35.9 µg/mL (≈ 52.6 µM)	19.6 µg/mL (≈ 28.7 µM)	12.5 µg/mL (≈ 18.3 µM)	150 µg/mL (≈ 219 µM)	–	–	–	–	–	–	–	–	–	–
